Test results taken from ChEMBL document CHEMBL1137658, “Effect of caspofungin on metabolite profiles of Aspergillus species determined by nuclear magnetic resonance spectroscopy” (2007).
The source made the active and inactive calls. No cut-off for these calls is given here.

How the values were obtained:
Aspergillus fumigatus [1] = test: Antifungal activity against Aspergillus fumigatus ATCC 204305 assessed as lowest drug concentration resulting in aberrant hyphal growth after 72 hrs by broth microdilution method; type: functional
Aspergillus fumigatus [2] = test: Inhibition of metabolite production in Aspergillus fumigatus isolate 06-067-1639 assessed as inhibition of malate and fumarate production at 2 to 4 ug/ml; type: functional
Aspergillus fumigatus [3] = test: Increase in metabolite production in Aspergillus fumigatus isolate 06-067-1639 assessed as paradoxical increase in glycine betain, fumarate, succinate level at 1 ug/ml after 48 hrs; type: functional, organism-based
Aspergillus nidulans [4] = test: Antifungal activity against Aspergillus nidulans isolate 05-326-1785 assessed as lowest drug concentration resulting in aberrant hyphal growth after 72 hrs by broth microdilution method; type: functional
Aspergillus fumigatus [5] = test: Antifungal activity against Aspergillus fumigatus ATCC 204305 assessed as lowest drug concentration resulting in aberrant hyphal growth after 48 hrs by broth microdilution method; type: functional
Outline: (§1)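 Caspofungin tested by modified CLSI M38-A microdilution in RPMI 1640 plus 2% glucose, l-glutamine, MOPS pH 7. Serial dilutions 0.03125 to 16 μg/ml; duplicate plates. MEC = lowest concentration giving aberrant hyphal growth on inverted-microscope examination, read at 48 h.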

Aspergillus fumigatus [6] = test: Antifungal activity against Aspergillus fumigatus isolate 06-067-1639 assessed as lowest drug concentration resulting in aberrant hyphal growth after 48 hrs by broth microdilution method; type: functional; outline: as §1
Aspergillus terreus [7] = test: Antifungal activity against Aspergillus terreus isolate 04-188-2548 assessed as lowest drug concentration resulting in aberrant hyphal growth after 48 hrs by broth microdilution method; type: functional; outline: as §1
Aspergillus niger [8] = test: Antifungal activity against Aspergillus niger isolate 05-112-3701 assessed as lowest drug concentration resulting in aberrant hyphal growth after 48 hrs by broth microdilution method; type: functional; outline: as §1
Aspergillus fumigatus [9] = test: Inhibition of metabolite production in Aspergillus fumigatus ATCC 204305 assessed as lowest drug concentration required to inhibit 50% malate production after 48 hrs in presence of 0.2 % glucose by NMR spectroscopy; type: functional
Outline: (§2)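 A. fumigatus ATCC 204305 incubated 48 h and 72 h with caspofungin in RPMI 1640 containing 0.2% glucose instead of 2%. ¹H NMR of medium. MEP from malate peak area, taken at ≥50% reduction.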

Aspergillus fumigatus [10] = test: Increase in metabolite production in Aspergillus fumigatus ATCC 204305 assessed as paradoxical increase in glycine betaine, fumarate and succinate level at >= 0.5 ug/ml after 48 hrs
Aspergillus fumigatus [11] = test: Inhibition of metabolite production in Aspergillus fumigatus ATCC 204305 assessed as lowest drug concentration required to inhibit 50% malate production after 48 hrs in presence of 2 % glucose by NMR spectroscopy; type: functional
Outline: (§3)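 Cultures grown in RPMI 1640-2% glucose-MOPS with drug series, 48 h. Culture media analysed by 600-MHz ¹H NMR. MEP taken from stack plots and peak integrals of resolved resonances, as lowest drug concentration suppressing nutrient use or metabolite production by ≥50%. Alternative MEP: lowest concentration raising fumarate >50%.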

Aspergillus fumigatus [12] = test: Inhibition of metabolite production in Aspergillus fumigatus ATCC 204305 assessed as lowest drug concentration required to inhibit 50% glycine betain, fumarate, malate production after 48 hrs in presence of 2 % glucose by NMR spectroscopy; type: functional; outline: as §3
Aspergillus niger [13] = test: Inhibition of metabolite production in Aspergillus niger isolate 05-290-2479 assessed as lowest drug concentration required to inhibit 50% citrate production after 48 hrs in presence of 2 % glucose by NMR spectroscopy; type: functional; outline: as §3
Aspergillus nidulans [14] = test: Inhibition of metabolite production in Aspergillus nidulans isolate 00-202661 assessed as lowest drug concentration required to inhibit 50% fumarate production after 72 hrs in presence of 2 % glucose by NMR spectroscopy; type: functional
Outline: (§4)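 A. nidulans grows slowly, so spectra were recorded after 72 h incubation in RPMI 1640-2% glucose-MOPS with drug dilutions. 600-MHz ¹H NMR of culture medium. Fumarate peak integrals plotted against drug concentration. MEP = lowest concentration with ≥50% fall in fumarate.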

Aspergillus flavus [15] = test: Increase in metabolite production in Aspergillus flavus ATCC 204304 assessed as lowest drug concentration required to increase >50% fumarate production after 48 hrs in presence of 2 % glucose by NMR spectroscopy; type: functional; outline: as §3
Aspergillus terreus [16] = test: Antifungal activity against Aspergillus terreus isolate 06-059-2428 assessed as lowest drug concentration resulting in aberrant hyphal growth after 48 hrs by broth microdilution method; type: functional; outline: as §1
Aspergillus flavus [17] = test: Increase in metabolite production in Aspergillus flavus isolate 05-314-1100 assessed as lowest drug concentration required to increase >50% fumarate production after 48 hrs in presence of 2 % glucose by NMR spectroscopy; type: functional; outline: as §3
Aspergillus flavus [18] = test: Antifungal activity against Aspergillus flavus isolate 05-314-1100 assessed as lowest drug concentration resulting in aberrant hyphal growth after 48 hrs by broth microdilution method; type: functional; outline: as §1
Aspergillus fumigatus [19] = test: Inhibition of metabolite production in Aspergillus fumigatus ATCC 204305 assessed as lowest drug concentration required to inhibit 50% malate production after 72 hrs in presence of 0.2 % glucose by NMR spectroscopy; type: functional; outline: as §2
Aspergillus terreus [20] = test: Inhibition of metabolite production in Aspergillus terreus isolate 04-188-2548 assessed as lowest drug concentration required to inhibit 50% ethanol, malate production after 48 hrs in presence of 2 % glucose by NMR spectroscopy; type: functional; outline: as §3
Aspergillus niger [21] = test: Inhibition of metabolite production in Aspergillus niger isolate 05-112-3701 assessed as lowest drug concentration required to inhibit 50% citrate production after 48 hrs in presence of 2 % glucose by NMR spectroscopy; type: functional; outline: as §3
Aspergillus terreus [22] = test: Inhibition of metabolite production in Aspergillus terreus isolate 06-059-2428 assessed as lowest drug concentration required to inhibit 50% ethanol production after 48 hrs in presence of 2 % glucose by NMR spectroscopy; type: functional; outline: as §3
Aspergillus nidulans [23] = test: Antifungal activity against Aspergillus nidulans isolate 00-202661 assessed as lowest drug concentration resulting in aberrant hyphal growth after 72 hrs by broth microdilution method; type: functional
Aspergillus fumigatus [24] = test: Inhibition of metabolite production in Aspergillus fumigatus ATCC 204305 assessed as lowest drug concentration required to inhibit 50% malate production after 72 hrs in presence of 2 % glucose by NMR spectroscopy; type: functional
Outline: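 Caspofungin dilutions with A. fumigatus ATCC 204305 in RPMI 1640-2% glucose-MOPS, incubated 72 h. ¹H NMR of medium. MEP = lowest concentration giving ≥50% fall in malate, glycine betaine or fumarate peak areas.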

Aspergillus flavus [25] = test: Antifungal activity against Aspergillus flavus ATCC 204304 assessed as lowest drug concentration resulting in aberrant hyphal growth after 48 hrs by broth microdilution method; type: functional; outline: as §1
Aspergillus niger [26] = test: Antifungal activity against Aspergillus niger isolate 05-290-2479 assessed as lowest drug concentration resulting in aberrant hyphal growth after 48 hrs by broth microdilution method; type: functional; outline: as §1
Aspergillus nidulans [27] = test: Inhibition of metabolite production in Aspergillus nidulans isolate 05-326-1785 assessed as lowest drug concentration required to inhibit 50% fumarate production after 72 hrs in presence of 2 % glucose by NMR spectroscopy; type: functional; outline: as §4
Aspergillus fumigatus [28] = test: Increase in metabolite production in Aspergillus fumigatus isolate 06-067-1639 assessed as lowest drug concentration required to increase >50% glycine betaine production after 48 hrs in presence of 2 % glucose by NMR spectroscopy; type: functional
Aspergillus fumigatus [29] = test: Inhibition of metabolite production in Aspergillus fumigatus isolate 06-067-1639 assessed as inhibition of glycine betaine production at => 1 ug/ml; type: functional, organism-based

`CC[C@H](C)C[C@H](C)CCCCCCCCC(=O)N[C@H]1C[C@@H](O)[C@@H](NCCN)NC(=O)[C@@H]2[C@@H](O)CCN2C(=O)[C@H]([C@H](O)CCN)NC(=O)[C@H]([C@H](O)[C@@H](O)c2ccc(O)cc2)NC(=O)[C@@H]2C[C@@H](O)CN2C(=O)[C@H]([C@@H](C)O)NC1=O` [CASPOFUNGIN] was tested, and the Activity (Aspergillus fumigatus [1]) was 0.03 µg/mL, the “inhibition (INH)” value (Aspergillus fumigatus [2]) was 20% and the Activity (Aspergillus fumigatus [3]) was “Active”. It also gave an Activity (Aspergillus nidulans [4]) of 4 µg/mL, an Activity (Aspergillus fumigatus [5]) of 0.03 µg/mL and an Activity (Aspergillus fumigatus [6]) of 0.03 µg/mL. For the same compound, the Activity (Aspergillus terreus [7]) was 0.03 µg/mL, the Activity (Aspergillus niger [8]) was 0.5 µg/mL and the Activity (Aspergillus fumigatus [9]) was 0.06 µg/mL. For the same compound, the Activity (Aspergillus fumigatus [10]) was “Active”, the Activity (Aspergillus fumigatus [11]) was 0.5 µg/mL and the Activity (Aspergillus fumigatus [12]) was 0.5 µg/mL. It also gave an Activity (Aspergillus niger [13]) of 0.25 µg/mL, an Activity (Aspergillus nidulans [14]) of 2 µg/mL and an Activity (Aspergillus flavus [15]) of 0.03 µg/mL. The Activity (Aspergillus terreus [16]) was 0.03 µg/mL, the Activity (Aspergillus flavus [17]) was 0.03 µg/mL and the Activity (Aspergillus flavus [18]) was 0.03 µg/mL. For the same compound, the Activity (Aspergillus fumigatus [19]) was 0.03 µg/mL, the Activity (Aspergillus terreus [20]) was 0.5 µg/mL and the Activity (Aspergillus niger [21]) was 0.5 µg/mL. The Activity (Aspergillus terreus [22]) was 0.06 µg/mL, the Activity (Aspergillus nidulans [23]) was 2 µg/mL and the Activity (Aspergillus fumigatus [24]) was 0.03 µg/mL. The Activity (Aspergillus flavus [25]) was 0.03 µg/mL, the Activity (Aspergillus niger [26]) was 0.5 µg/mL and the Activity (Aspergillus nidulans [27]) was 4 µg/mL. For the same compound, the Activity (Aspergillus fumigatus [28]) was 1 µg/mL and the Activity (Aspergillus fumigatus [29]) was “inactive”.
